Bioassay records: PubChem BioAssay, several laboratories
The list is not random: actives were taken first. Their share in the collection is about 2.4%.
DAGLB inh = DAGLB lipase inhibitors, primary screen, biochemical, fluorescence, HTS. Diacylglycerol lipase-beta (Homo sapiens), Q8NCG7. HEK293T DAGLB membrane lysate, EnzChek fluorogenic substrate. inhibition, % at 5.17 µM. 0.059% of 340,000 active. AID 504411, 2011; in the data active means inhibition above about 34%
Target sequence (Q8NCG7 whole entry, looked up): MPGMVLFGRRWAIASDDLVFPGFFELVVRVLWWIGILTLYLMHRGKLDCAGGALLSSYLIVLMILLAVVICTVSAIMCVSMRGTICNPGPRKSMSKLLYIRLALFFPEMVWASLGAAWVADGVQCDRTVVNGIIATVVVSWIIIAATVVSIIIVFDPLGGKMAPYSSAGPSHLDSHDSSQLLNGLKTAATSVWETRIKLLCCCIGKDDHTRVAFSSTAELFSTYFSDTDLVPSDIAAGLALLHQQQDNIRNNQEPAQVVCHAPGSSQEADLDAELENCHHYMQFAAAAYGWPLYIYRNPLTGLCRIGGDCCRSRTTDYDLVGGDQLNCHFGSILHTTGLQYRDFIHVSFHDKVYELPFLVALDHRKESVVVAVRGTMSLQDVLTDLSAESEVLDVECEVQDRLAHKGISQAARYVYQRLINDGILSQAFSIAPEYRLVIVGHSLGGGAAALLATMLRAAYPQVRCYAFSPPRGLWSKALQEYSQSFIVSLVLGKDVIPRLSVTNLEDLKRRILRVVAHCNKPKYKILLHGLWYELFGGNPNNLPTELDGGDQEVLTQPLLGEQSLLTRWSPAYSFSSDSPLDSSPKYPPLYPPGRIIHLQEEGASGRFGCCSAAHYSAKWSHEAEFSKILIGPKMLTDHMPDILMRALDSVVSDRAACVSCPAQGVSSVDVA
CendR NRP1 mod = modulators of CendR peptide binding to NRP-1, primary screen, biochemical, fluorescence polarization, uHTS | FAM-RPARPAR peptide binding to NRP-1 | inhibition, % at 25 µM | 0.85% of 360,000 active | AID 602438, 2012;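 active means inhibition or corrected inhibition above about 18%, plus a signal ratio from 0.5 to 1.5, limit read from the data, passing the limit was not always enough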
SENP1 FRET inh = human SENP1 catalytic domain inhibitors, primary screen, biochemical, FRET, uHTS; Sentrin-specific protease 1 (Homo sapiens), Q9P0U3; recombinant SENP1 catalytic domain, CyPet-SUMO1-YPet FRET cleavage; inhibition, % at 10 µM; 0.21% of 360,000 active; AID 624204, 2012;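 active means inhibition at least 30% at 10 µM, raw YFP signal under a set limit, fluorescence ratio 0.5 to 1.5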
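Material: hSENP1 catalytic domain, recombinant; medium: Tris pH 8 with BME, BSA, NP40 and catalase; compound: single concentration of 10 µM compound, 0.5% DMSO final; technique: FRET read of cyan and yellow fluorescence; timing: 50 min enzyme reaction, room temperature, light-protected; reagent: SFCypet-SUMO1-SFYpet substrate at 25 nM; control set: no-enzyme low, enzyme-DMSO high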
MT1-MMP act inh = blockers of MT1-MMP proenzyme processing, primary screen, HT1080 RFP-PRO-GFP cells, GFP/RFP fluorescence. 0.061% of 360,000 active. Matrix metalloproteinase-14 (Homo sapiens), P50281. GFP/RFP ratio fluorescence, overnight; percent of plate control window, DMSO zero. AID 651647, 2012. GFP/RFP ratio change, % at 20 µM;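 active means GFP/RFP ratio change of at least 30% with cell ATP level not reduced by more than half and red fluorescence within 50% of control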
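Read-out: GFP/RFP fluorescence ratio; Test system: RFP-PRO-GFP reporter HT1080 cells; Compound dosing: single-point 20 µM compound, 1% DMSO; Times: overnight compound exposure at 37 °C.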
MIN6 prolif = inducers of MIN6 beta-cell proliferation, primary screen, ATP luminescence, uHTS; MIN6 cells proliferation, ATPlite luminescence, 48 h; cells starved in 0.2% serum; 100% = growth in 10% serum; proliferation, % at 10 µM; 0.29% of 330,000 active;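 active means compounds whose signal lies at least 3.5 SD above the mean of all wells on their plate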
Myeloid diff MLP = induction of myeloid progenitor differentiation, primary screen, cell-based, flow cytometry, MLPCN library; ER-HoxA9 myeloid progenitors, lysozyme-GFP differentiation; 1% of 360,000 active; calls only at 10 µM;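 active means normalized GFP-positive differentiation at or above the plate's own cutoff, the solvent-only control mean plus 3 SD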;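 further: cells exposed to compound for four days before flow analysis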
Large screens that a line does not name were inactive.

COC(=O)[C@H](CCSC)NC(=O)Nc1ccc(OC)c(Cl)c1	CendR NRP1 mod 24
O=C(Nc1cccc2c1CCCC2)c1cc(C2CCCCN2C(=O)CCCc2ccccc2)on1 (stereo unspecified)	CendR NRP1 mod 52 (no result: DAGLB inh, MIN6 prolif)
CC(C)(CO)[C@@H](O)C(=O)NCCC(=O)O	none
O=C(CCN1C(=O)NC2(CCCC2)C1=O)Nc1ccc(-c2nc3ccccc3s2)cc1	Myeloid diff MLP active
CC(C)NC(=O)CSc1nnc(-c2ccc3ncccc3c2)n1C	CendR NRP1 mod 25
COc1ccc(/C=C/C(=O)Nc2cccc(F)c2)cc1S(=O)(=O)N1CCOCC1	CendR NRP1 mod 23
COc1cc(OC)cc(C(=O)Nc2ccc(C(=O)c3ccncc3)cc2)c1	none
CN(CC(=O)Nc1ccc(F)cc1)C(=O)c1ccccc1Sc1ccccc1C#N	none
CC(C)CCN1CCC(n2nccc2NC(=O)c2ccc3c(c2)OCO3)CC1	CendR NRP1 mod 35
CC(C)CN1CCC(=O)N([C@H](CSc2ccc(Br)cc2)c2ccccc2)CC1	none
Cc1ccc(/C=C/C(=O)c2c(C)cc(C)[nH]c2=O)cc1	none
COc1cc(O)c(C(CCN2CCOCC2)c2ccc3c(c2)OCO3)c(OC)c1 (stereo unspecified)	none
COc1ccc(-c2cccc(-c3cc(=O)oc4cc(OC)cc(OC)c34)c2)cc1	Myeloid diff MLP inconclusive (no result: MIN6 prolif)
COc1cc(CNC2CCCc3ccccc32)cc(OC)c1OC (stereo unspecified)	none
COc1cc2c(c(OC)c1OC)-c1c(cc3c(c1OC)OCO3)[C@@H](OC(C)=O)[C@H](C)[C@H](C)C2	CendR NRP1 mod 27
CCSc1c(-c2ccccc2)nc2c(C)cccc2c1C(=O)O	none
CCN(Cc1cc2ccccc2[nH]c1=O)C(=O)C1CCCCC1	none
Cc1ccc(Nc2nc(Cl)c(C=O)s2)cc1Cl	Myeloid diff MLP active
COc1ccc(CCNC(=O)CN(c2ccc(OC)c(OC)c2)S(=O)(=O)c2ccc(C)cc2)cc1	Myeloid diff MLP active
O=C(Cn1c(=O)c2c(ncn2C2CCCC2)n(Cc2ccccc2)c1=O)N1CCc2ccccc21	CendR NRP1 mod 29
C(=N\Nc1nc2ccccc2[nH]1)/c1ccc2ncccc2c1	Myeloid diff MLP active
COc1cccc(NC(=O)Nc2nnc(N3C(C)CCCC3C)s2)c1 (stereo unspecified)	none
COc1ccc(C)cc1Nc1nc(-c2c[nH]c3ccccc23)cs1	Myeloid diff MLP active
Cc1cc(C)c(C#N)c(Sc2nc(C)c([N+](=O)[O-])c(C)c2C#N)n1	Myeloid diff MLP active (no result: DAGLB inh, MIN6 prolif)
CCOC(=O)C1=C(CSc2nc(-c3ccccc3)ccc2C#N)OC(N)=C(C#N)C1c1ccccc1 (stereo unspecified)	Myeloid diff MLP active
O=C(C1=NOC2(C1)C(=O)Nc1ccccc12)N1CCOCC1 (stereo unspecified)	none (no result: DAGLB inh, MIN6 prolif)
Cc1ccc(S(=O)(=O)N2CCC(C(=O)OCC(=O)NCCc3ccccc3)CC2)cc1C	none
COc1nnc(-c2ccccc2)s1	none
COc1ccc(S(=O)(=O)N2CCOC2CNC(=O)C(=O)NCC(C)C)cc1OC (stereo unspecified)	none
COc1ccccc1C(=O)N/C(=C\c1cn(S(=O)(=O)N(C)C)c2ccccc12)C(=O)NCCCN1CCOCC1	CendR NRP1 mod 44.0
COCCN1C(=O)c2cc(C(=O)Nc3ccc(C)c(F)c3)ccc2C1Nc1ccc(C)c(F)c1 (stereo unspecified)	none
Cc1c(CN2CCC(CO)(CCOc3ccccc3)CC2)[nH]c2c(Cl)cccc12	none
Cc1cc(/C=C2\SC(=S)NC2=O)c(C)n1-c1ccc(O)cc1	none
CCOC(=O)C1(Cc2ccccc2C)CCCN(C(=O)CSC)C1 (stereo unspecified)	none (no result: MIN6 prolif)
OCC(O)CN1CCN(c2ccccc2)CC1 (stereo unspecified)	Myeloid diff MLP active
CCOC(=O)c1[nH]c(C)c(C(=O)NCC2CCCO2)c1C (stereo unspecified)	CendR NRP1 mod 22
Cc1cc(C)c(S(=O)(=O)N2CCN(C(=O)c3cc4ccccc4oc3=O)CC2)c(C)c1	none
COc1cc2c(cc1OC)C1=C(C#N)CC/C(=N\S(=O)(=O)c3cccc(Cl)c3)N1CC2	none
Cc1cccc(C2(c3cccc(C)c3)OC(=O)c3ccccc32)c1	Myeloid diff MLP active (no result: MT1-MMP act inh)
Cc1ccc(C(=O)COC(=O)c2cn(-c3ccccc3)nc2-c2ccccc2)cc1[N+](=O)[O-]	none
COc1ccc(-n2nnnc2SCC(=O)Nc2c(C)n[nH]c2C)cc1	none
Cc1ccc2nc3c(cc(C(N)=S)c(=N)n3CCCOC(C)C)c(=O)n2c1	Myeloid diff MLP active
O=C(c1cccc(NS(=O)(=O)c2cccc(F)c2)c1)N1CCCC1	CendR NRP1 mod 27
C=CCN1C=C2C(=O)C(C)(OC(=O)CC)C(=O)C=C2C=C1CCCC (stereo unspecified)	none
COc1cc(O)c(C(CC(=O)N2CCOCC2)c2ccc3c(c2)OCO3)c(OC)c1 (stereo unspecified)	CendR NRP1 mod 28
CN(C)c1ccc(N/C=C/C(=O)c2ccco2)cc1	SENP1 FRET inh 71
O=C(Nc1cccc(S(=O)(=O)N2CCCCC2)c1)c1ccc([N+](=O)[O-])o1	CendR NRP1 mod 35.9
COc1ccc(-c2sc3cc(OC)ccc3c2-c2ccc(OCCN3CCCCC3)cc2)cc1	Myeloid diff MLP active (no result: DAGLB inh, MIN6 prolif)
O=c1ccc2ccc(OCc3ccccc3)cc2o1	none
COc1ccc(/C=N/NC(=O)c2nn(-c3ccc(Cl)cc3)c(=O)c3c(N)scc23)cc1	CendR NRP1 mod 29.5
C#CCN(Cc1ccco1)C(=O)c1cc(COc2cccc3cccnc23)on1	none (no result: MIN6 prolif)
O=C(NCc1ccccc1Cl)c1cccc(NC(=O)c2ccccc2)c1	CendR NRP1 mod 18
CCN(CC)CCNC(=O)C12CC3CC(CC(C3)C1)C2	Myeloid diff MLP active
Cc1ccc(C(=O)NCC(=O)OCC(=O)c2ccc3c(c2)NC(=O)CO3)cc1	CendR NRP1 mod 31.2
C/C(=N\NC(=O)c1cc(-c2cccnc2)nc2ccccc12)c1ccc(O)cc1O	SENP1 FRET inh 49, Myeloid diff MLP inconclusive
CC1=C(C(=O)OCC2CCCO2)C(c2ccccc2)NC(=O)N1 (stereo unspecified)	CendR NRP1 mod 28
